Consider eleven compounds from PubChem BioAssay AID651708 (Sanford-Burnham Center for Chemical Genomics, 2012).

What all share (experiment): GPCR panel antagonist activity incl. apelin receptor – cell-based, CHO-K1 PathHunter beta-arrestin, luminescence, set 3, selectivity assay for CXCR6 antagonist project, profiling panel (AID 651708)
The target in assay [1] is Apelin receptor (Homo sapiens) (UniProt P35414). The following applies: antagonist mode, APJ. The gist of the method: (§1)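 Material – CHO-K1 PathHunter β-arrestin cell lines for APJ, CCR6 or CXCR6 · Probe or stimulus – APJ 10 nM Apelin-13, CCR6 14 nM CCL20, CXCR6 CXCL16 · Measured by – β-arrestin recruitment luminescence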
Apelin receptor (Homo sapiens), sequence (P35414 whole entry, looked up): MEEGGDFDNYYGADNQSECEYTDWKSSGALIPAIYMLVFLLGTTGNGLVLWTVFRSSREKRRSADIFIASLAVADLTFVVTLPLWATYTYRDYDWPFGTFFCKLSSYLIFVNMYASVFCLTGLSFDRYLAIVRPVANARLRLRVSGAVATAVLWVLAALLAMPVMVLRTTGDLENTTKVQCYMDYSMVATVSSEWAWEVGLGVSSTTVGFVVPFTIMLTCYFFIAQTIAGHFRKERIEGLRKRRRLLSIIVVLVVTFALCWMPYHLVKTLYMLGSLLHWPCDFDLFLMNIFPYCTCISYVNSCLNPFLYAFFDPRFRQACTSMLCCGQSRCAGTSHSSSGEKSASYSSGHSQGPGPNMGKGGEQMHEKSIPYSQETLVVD
The target in assay [2] is C-C chemokine receptor type 6 (Homo sapiens) (UniProt P51684). The following applies: antagonist mode. The gist of the method: as §1
C-C chemokine receptor type 6 (Homo sapiens), sequence (P51684 whole entry, looked up): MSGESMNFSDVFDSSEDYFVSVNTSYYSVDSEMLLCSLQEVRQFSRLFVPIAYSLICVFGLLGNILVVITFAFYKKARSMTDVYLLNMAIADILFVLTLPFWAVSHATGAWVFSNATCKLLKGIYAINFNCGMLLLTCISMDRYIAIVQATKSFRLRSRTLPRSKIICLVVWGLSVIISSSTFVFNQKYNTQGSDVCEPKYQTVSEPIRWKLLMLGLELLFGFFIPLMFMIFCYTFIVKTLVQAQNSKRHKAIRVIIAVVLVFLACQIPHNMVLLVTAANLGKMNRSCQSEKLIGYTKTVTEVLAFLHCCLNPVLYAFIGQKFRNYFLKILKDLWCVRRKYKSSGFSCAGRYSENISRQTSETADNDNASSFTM
In assay [3] the target is C-X-C chemokine receptor type 6 (Homo sapiens) (UniProt O00574). The following applies: antagonist mode. The gist of the method: as §1
C-X-C chemokine receptor type 6 (Homo sapiens), sequence (O00574 whole entry, looked up): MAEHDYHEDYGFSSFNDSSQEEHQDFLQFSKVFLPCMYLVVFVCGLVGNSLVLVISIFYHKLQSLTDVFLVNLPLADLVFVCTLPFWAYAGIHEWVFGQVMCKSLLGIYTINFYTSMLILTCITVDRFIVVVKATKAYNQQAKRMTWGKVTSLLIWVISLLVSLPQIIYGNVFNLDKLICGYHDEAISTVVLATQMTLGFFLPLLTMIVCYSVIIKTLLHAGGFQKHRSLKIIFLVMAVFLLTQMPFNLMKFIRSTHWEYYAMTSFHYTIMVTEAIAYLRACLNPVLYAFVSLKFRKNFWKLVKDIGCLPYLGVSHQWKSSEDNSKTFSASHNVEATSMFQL

Calls of active or inactive are those of the source.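 How the source made its calls: active means compound with IC50 above 30 µM at both the APJ and CCR6 off-target receptors, and at most 10 µM at CXCR6; inactive means the rest.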

As for `COc1cc(OC)cc(C(=O)NC2CC3CCCC(C2)N3CC(=O)Nc2ccc(F)cc2)c1` (stereo not given), the IC50 in assay [1] (mean of runs) was > 79 µM (inactive); in assay [1] (run 1), above 79 µM; in assay [1] (run 2) it was above 79 µM; in assay [2] (CCR6, mean of runs), > 79 µM (inactive); in assay [2] (CCR6, run 1) it was above 79 µM; in assay [2] (CCR6, run 2), above 79 µM. Further, the IC50 in assay [3] (CXCR6, mean of runs) is > 79 µM (inactive); in assay [3] (CXCR6, run 1), above 79 µM; in assay [3] (CXCR6, run 2), above 79 µM.
As to `O=C(CN1C2CCCC1CC(NC(=O)c1ccc3c(c1)OCO3)C2)Nc1ccc(Cl)cc1` (stereo not given), the half-maximal inhibitory concentration (IC50) was above 79 µM in assay [1] (run 1); 36.9 µM in assay [1] (run 2); > 79 µM (inactive) in assay [2] (CCR6, mean of runs); above 79 µM in assay [2] (CCR6, run 1); above 79 µM in assay [2] (CCR6, run 2); > 79 µM (inactive) in assay [3] (CXCR6, mean of runs). Moreover, the IC50 in assay [3] (CXCR6, run 1) was above 79 µM; in assay [3] (CXCR6, run 2) it was above 79 µM.
On to `COc1ccccc1NC(=O)CN1C2CCCC1CC(NC(=O)c1cc(OC)c(OC)c(OC)c1)C2` (stereo not given), for which the IC50 is above 79 µM in assay [1] (run 1); 25.4 µM in assay [1] (run 2); > 79 µM (inactive) in assay [2] (CCR6, mean of runs); above 79 µM in assay [2] (CCR6, run 1); above 79 µM in assay [2] (CCR6, run 2); 1.95 µM in assay [3] (CXCR6, mean of runs). The IC50 in assay [3] (CXCR6, run 1) was determined as 1.81 µM; in assay [3] (CXCR6, run 2), 2.09 µM.
Take `COc1cccc(C(=O)NC2CC3CCCC(C2)N3CC(=O)Nc2ccccc2)c1` (stereo not given): the IC50 in assay [1] (mean of runs) is > 79 µM (inactive); in assay [1] (run 1) it was above 79 µM; in assay [1] (run 2), above 79 µM; in assay [2] (CCR6, mean of runs), > 79 µM (inactive); in assay [2] (CCR6, run 1), above 79 µM; in assay [2] (CCR6, run 2), above 79 µM. Also, the IC50 is > 79 µM (inactive) in assay [3] (CXCR6, mean of runs); above 79 µM in assay [3] (CXCR6, run 1); above 79 µM in assay [3] (CXCR6, run 2).
As to `O=C(CN1C2CCCC1CC(NC(=O)c1ccc3c(c1)OCO3)C2)Nc1ccc(F)cc1` (stereo not given), the IC50 is > 79 µM (inactive) in assay [1] (mean of runs); above 79 µM in assay [1] (run 1); above 79 µM in assay [1] (run 2); > 79 µM (inactive) in assay [2] (CCR6, mean of runs); above 79 µM in assay [2] (CCR6, run 1); above 79 µM in assay [2] (CCR6, run 2). Also, the IC50 is > 79 µM (inactive) in assay [3] (CXCR6, mean of runs); above 79 µM in assay [3] (CXCR6, run 1); above 79 µM in assay [3] (CXCR6, run 2).
Turning to `O=C(CN1C2CCCC1CC(NC(=O)c1ccc3c(c1)OCO3)C2)Nc1ccccc1` (stereo not given), the IC50 is > 79 µM (inactive) in assay [1] (mean of runs); above 79 µM in assay [1] (run 1); above 79 µM in assay [1] (run 2); > 79 µM (inactive) in assay [2] (CCR6, mean of runs); above 79 µM in assay [2] (CCR6, run 1); above 79 µM in assay [2] (CCR6, run 2). Also, the IC50 in assay [3] (CXCR6, mean of runs) was > 79 µM (inactive); in assay [3] (CXCR6, run 1), above 79 µM; in assay [3] (CXCR6, run 2), above 79 µM.
Turning to `COc1ccc(C(=O)NC2CC3CCCC(C2)N3CC(=O)Nc2ccc(F)cc2)cc1` (stereo not given), the IC50 in assay [1] (mean of runs) was > 79 µM (inactive); in assay [1] (run 1), above 79 µM; in assay [1] (run 2), above 79 µM; in assay [2] (CCR6, mean of runs), > 79 µM (inactive); in assay [2] (CCR6, run 1) it was above 79 µM; in assay [2] (CCR6, run 2), above 79 µM. For the same compound, the IC50 in assay [3] (CXCR6, mean of runs) is > 79 µM (inactive); in assay [3] (CXCR6, run 1), above 79 µM; in assay [3] (CXCR6, run 2), above 79 µM.
Consider `COc1ccc(C(=O)NC2CC3CCCC(C2)N3CC(=O)Nc2ccccc2)cc1` (stereo not given), for which the IC50 in assay [1] (mean of runs) was > 79 µM (inactive); in assay [1] (run 1), above 79 µM; in assay [1] (run 2) it was above 79 µM; in assay [2] (CCR6, mean of runs) it was > 79 µM (inactive); in assay [2] (CCR6, run 1), above 79 µM; in assay [2] (CCR6, run 2), above 79 µM. Moreover, the IC50 in assay [3] (CXCR6, mean of runs) was > 79 µM (inactive); in assay [3] (CXCR6, run 1), above 79 µM; in assay [3] (CXCR6, run 2), above 79 µM.
As for `COc1cccc(C(=O)NC2CC3CCCC(C2)N3CC(=O)Nc2ccc(C)cc2)c1` (stereo not given), the IC50 in assay [1] (run 1) is above 79 µM; in assay [1] (run 2) it was 1.18 µM; in assay [2] (CCR6, mean of runs), > 79 µM (inactive); in assay [2] (CCR6, run 1), above 79 µM; in assay [2] (CCR6, run 2), above 79 µM; in assay [3] (CXCR6, mean of runs), > 79 µM (inactive). For the same compound, the IC50 was above 79 µM in assay [3] (CXCR6, run 1) and above 79 µM in assay [3] (CXCR6, run 2).
For the compound `COc1cc(OC)cc(C(=O)NC2CC3CCCC(C2)N3CC(=O)Nc2ccccc2)c1` (stereo not given), the IC50 is above 79 µM in assay [1] (run 1); 11.2 µM in assay [1] (run 2); > 79 µM (inactive) in assay [2] (CCR6, mean of runs); above 79 µM in assay [2] (CCR6, run 1); above 79 µM in assay [2] (CCR6, run 2); > 79 µM (inactive) in assay [3] (CXCR6, mean of runs). Besides, the IC50 was above 79 µM in assay [3] (CXCR6, run 1) and above 79 µM in assay [3] (CXCR6, run 2).
As to `COc1ccc(C(=O)NC2CC3CCCC(C2)N3CC(=O)Nc2ccc(C)cc2)cc1OC` (stereo not given), the IC50 was > 79 µM (inactive) in assay [1] (mean of runs); above 79 µM in assay [1] (run 1); above 79 µM in assay [1] (run 2); > 79 µM (inactive) in assay [2] (CCR6, mean of runs); above 79 µM in assay [2] (CCR6, run 1); above 79 µM in assay [2] (CCR6, run 2). For the same compound, the IC50 is > 79 µM (inactive) in assay [3] (CXCR6, mean of runs); above 79 µM in assay [3] (CXCR6, run 1); above 79 µM in assay [3] (CXCR6, run 2).

Broadly, the IC50 is the concentration that inhibits the measured activity by half.
